From publication PMC7583637 (Bioconjugate Chemistry, 2020)
Where a SMILES comes first, the peptide text is derived from it. [ ]: non-standard residue; d: D form. Dip = N[C@H](C(=O)O)C(c1ccccc1)c1ccccc1; Chg = N[C@H](C(=O)O)C1CCCCC1; NMeA = CN[C@@H](C)C(=O)O

How the values were obtained:
c-FLIP mRNA = experiment: RT-qPCR of c-FLIP mRNA expression; assay type: cell-based, human; details: 300 nM, Lipofectamine LTX, 24 h; for Reduction of c-FLIP mRNA levels: A549, relative to reference genes, ΔΔCq, n = 3; for Effect on c-FLIP mRNA levels: A549
c-FLIP = details: 2′-MOE-RNA/DNA gapmer PSOs; cited from earlier work
A549 cells [1] = experiment: AlamarBlue viability assay after lipofection of SMC-PSO conjugates; assay type: cell-based, human; details: 100 nM, Lipofectamine LTX, 48 h, no TRAIL; for Loss of viability: relative to medium control
In short: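 A549 cells in DMEM with 10% FCS and 4 mM glutamine (37 °C, 5% CO2) were seeded at 5 × 10³ cells/well and grown 24 h to ~70% confluency. Conjugate in OptiMEM was complexed with PLUS Reagent, then Lipofectamine LTX (20 min, RT), and added at 100 nM final in antibiotic-free medium. After 48 h, cells were PBS-washed and given alamarBlue (1:10 in PBS) for 2 h at 37 °C. Fluorescence was read at 531/590 nm relative to medium control.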

XIAP L-Bir2-Bir3 = XIAP L-Bir2-Bir3 (Homo sapiens, UniProt P98170); experiment: Competitive fluorescence polarization binding assay with Smac-1F probe
XIAP L-Bir2-Bir3, sequence (P98170 120-356): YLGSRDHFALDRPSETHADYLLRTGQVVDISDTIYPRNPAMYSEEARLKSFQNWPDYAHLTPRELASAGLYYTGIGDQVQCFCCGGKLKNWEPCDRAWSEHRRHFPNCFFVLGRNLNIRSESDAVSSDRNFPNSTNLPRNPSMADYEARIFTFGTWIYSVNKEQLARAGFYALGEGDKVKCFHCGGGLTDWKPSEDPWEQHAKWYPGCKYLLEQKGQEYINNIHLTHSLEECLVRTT

A549 cells [2] = experiment: AlamarBlue viability assay, PNA-CPP and SMC-PNA-CPP conjugates or chloroquine; assay type: cell-based, human; details: control experiments, Figure S7A
Caspase 3 and 7 activity = experiment: Caspase 3/7 assay; assay type: cell-based, human; details: 200 nM conjugate, 2 ng/mL SuperKillerTRAIL, 24 h, DEVD-AFC
In short: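 A549 cells were seeded in 6-well plates 24 h ahead and lipofected to a final 200 nM with 2 ng/mL SuperKillerTRAIL. After 24 h, cells were harvested and lysed (HEPES/NaCl/EDTA/1% Triton X-100, pH 7.5; 20 min on ice with sonication), and protein was measured by BCA. 35 μg protein was mixed with 2× buffer (HEPES, 20 mM DTT, 20% glycerol, pH 7.5) containing 50 μM DEVD-AFC, 2 h at 37 °C in the dark. […] versus medium-treated control; SD shown.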

A549 cells [3] = details: read-out: IC50, toxicity to A549 cells; cited from earlier work

For “5'-ACTTGTCCCTGCTCCTTGAA-3' (full phosphorothioate, further chemistry not given here) [ISIS 23296, reference compound]”, the “Reduction of c-FLIP mRNA levels” value (c-FLIP mRNA) is listed as “up to 50%”, the “Knockdown reported in original publication” value (c-FLIP) is listed as 70% and the Loss of viability (A549 cells [1]) is listed as “ca. 30%”.

In the case of “5'-AGTTCTCTCTGCCCCTAGAT-3' (phosphorothioate, further chemistry not given here) [unconjugated, scrambled PSO, reference compound]”, the “Effect on c-FLIP mRNA levels” value (c-FLIP mRNA) is reported as “significant upregulation of c-FLIP levels” and the “Effect on viability” value (A549 cells [1]) is reported as “some decrease in viability”.

For `CN[C@@H](C)C(=O)N[C@H](C(=O)N1CCC[C@H]1C(=O)N[C@H](C(=O)NCC(N)=O)C(c1ccccc1)c1ccccc1)C1CCCCC1` [SMC, H-MeAla-Chg-Pro-Dip-Gly-NH2] (H-[NMeA][Chg]P[Dip]G-NH2), the IC50 (XIAP L-Bir2-Bir3) was 4.6 µM.

With `CCN(CC)CCCC(C)Nc1ccnc2cc(Cl)ccc12` (centres unmarked) [chloroquine] the “Concentration up to which viability of A549 cells is not affected” value (A549 cells [2]) was “up to 200 μM”.

With “Ac-Gly-Lys(N3-DBCO-ACTTGTCCCTGCTCCTTGAA)-Dap(AcS-Chg-Pro-Dip)-NH2 [AcSMC-PSO1]” the Loss of viability (A549 cells [1]) was “ca. 30%”.

Molecule “Ac-Gly-Lys(N3-DBCO-ACTTGTCCCTGCTCCTTGAA)-Dap(MeA-Chg-Pro-Dip)-NH2 [SMC-PSO1]” has a Loss of viability (A549 cells [1]) of 40%.

For “Ac-Gly-Lys(N3-DBCO-AGTTCTCTCTGCCCCTAGAT)-Dap(AcS-Chg-Pro-Dip)-NH2 [AcSMC-scrPSO1]”, the “Effect on viability” value (A549 cells [1]) was “some decrease in viability”.

With “Ac-Gly-Lys(N3-DBCO-AGTTCTCTCTGCCCCTAGAT)-Dap(MeA-Chg-Pro-Dip)-NH2 [SMC-scrPSO1]” the Loss of viability (A549 cells [1]) was “ca. 30%”.

In the case of “AcS-Chg-Pro-Dip-Gly-Gly-Lys(N3-DBCO-ACTTGTCCCTGCTCCTTGAA)-Dap(AcS-Chg-Pro-Dip)-NH2 [(AcSMC)2-PSO1]”, the “Reduction of c-FLIP mRNA levels” value (c-FLIP mRNA) is reported as “around 40%”.

For “AcS-Chg-Pro-Dip-Gly-Gly-Lys(N3-DBCO-AGTTCTCTCTGCCCCTAGAT)-Dap(AcS-Chg-Pro-Dip)-NH2 [(AcSMC)2-scrPSO1]”, the “Effect on c-FLIP mRNA levels” value (c-FLIP mRNA) was “upregulation of c-FLICE did not occur”.

For “MeA-Chg-Pro-Dip-Gly-Gly-Lys(N3-DBCO-ACTTGTCCCTGCTCCTTGAA)-Dap(MeA-Chg-Pro-Dip)-NH2 [(SMC)2-PSO1]”, the “Reduction of c-FLIP mRNA levels” value (c-FLIP mRNA) was “around 40%”, the Loss of viability (A549 cells [1]) was 50–60% and the “Increase of caspase 3/7 activity over background” value (Caspase 3 and 7 activity) was ~40 fold.

For “MeA-Chg-Pro-Dip-Gly-Gly-Lys(N3-DBCO-AGTTCTCTCTGCCCCTAGAT)-Dap(MeA-Chg-Pro-Dip)-NH2 [(SMC)2-scrPSO1]”, the “Effect on c-FLIP mRNA levels” value (c-FLIP mRNA) was “upregulation of c-FLICE did not occur”.

In the case of Penetratin, the IC50 (A549 cells [3]) is given as 60.8 µM.

In the case of Transportan, the IC50 (A549 cells [3]) is listed as 2.5 µM.

For octaarginine, the IC50 (A549 cells [3]) is given as > 1000 µM.
